Reference: ChEMBL document CHEMBL4052615, “Discovery of 4-amino-3-arylsulfoquinolines, a novel non-acetylenic chemotype of metabotropic glutamate 5 (mGlu5) receptor negative allosteric modulators” (Eur J Med Chem, 2017)

Target: Metabotropic glutamate receptor 5 (Homo sapiens, UniProt P41594)
Assay: Displacement of [3H]M-MPEP from mGluR5 (unknown origin) at 1 uM measured after 60 mins relative to control
Summary of the method: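 Rat cerebrocortical membranes or membranes from A18 cells expressing human mGlu5a, incubated with [³H]M-MPEP and test compound at 1 µM in 50 mM Tris pH 7.6 with 2 mM MgCl₂ and 2 mM CaCl₂, 60 min at 25°C. Non-specific binding was taken with […]. Result is % displacement, run in duplicate or triplicate.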

Metabotropic glutamate receptor 5, sequence (P41594 21-1212 limits assumed): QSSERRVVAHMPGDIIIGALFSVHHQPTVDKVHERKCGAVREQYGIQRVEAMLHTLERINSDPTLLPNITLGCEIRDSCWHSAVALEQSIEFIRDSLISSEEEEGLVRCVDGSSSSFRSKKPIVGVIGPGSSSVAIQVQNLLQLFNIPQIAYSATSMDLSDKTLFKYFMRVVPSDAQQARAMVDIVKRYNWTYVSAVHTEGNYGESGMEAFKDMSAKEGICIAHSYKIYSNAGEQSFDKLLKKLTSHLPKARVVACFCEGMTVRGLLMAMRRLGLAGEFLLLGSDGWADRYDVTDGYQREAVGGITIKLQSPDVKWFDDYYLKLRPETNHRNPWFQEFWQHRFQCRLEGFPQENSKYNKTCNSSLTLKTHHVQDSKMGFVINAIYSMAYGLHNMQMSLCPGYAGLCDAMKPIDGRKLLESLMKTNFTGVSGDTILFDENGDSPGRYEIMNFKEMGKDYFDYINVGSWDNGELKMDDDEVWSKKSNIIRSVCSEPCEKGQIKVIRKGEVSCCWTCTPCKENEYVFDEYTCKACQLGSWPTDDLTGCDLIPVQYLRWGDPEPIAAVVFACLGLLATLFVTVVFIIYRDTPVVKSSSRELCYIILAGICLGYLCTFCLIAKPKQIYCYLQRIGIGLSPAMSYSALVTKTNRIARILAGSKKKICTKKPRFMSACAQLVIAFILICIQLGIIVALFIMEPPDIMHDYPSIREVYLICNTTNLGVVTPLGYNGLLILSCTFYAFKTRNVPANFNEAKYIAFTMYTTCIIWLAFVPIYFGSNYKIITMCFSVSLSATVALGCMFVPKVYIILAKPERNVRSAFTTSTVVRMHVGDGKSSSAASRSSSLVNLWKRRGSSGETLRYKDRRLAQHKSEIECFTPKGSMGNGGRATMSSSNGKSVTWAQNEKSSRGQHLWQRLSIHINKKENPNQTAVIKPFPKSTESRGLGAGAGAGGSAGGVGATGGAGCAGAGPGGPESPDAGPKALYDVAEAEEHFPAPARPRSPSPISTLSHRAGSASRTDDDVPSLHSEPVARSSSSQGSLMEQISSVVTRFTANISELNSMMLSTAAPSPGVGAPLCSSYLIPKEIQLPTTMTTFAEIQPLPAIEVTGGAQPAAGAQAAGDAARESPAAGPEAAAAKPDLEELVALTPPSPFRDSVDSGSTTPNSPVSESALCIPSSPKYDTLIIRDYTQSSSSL

| SMILES | inhibition |
| --- | --- |
| Cc1ccc(S(=O)(=O)c2cnc3c(F)cccc3c2N2CCOCC2)cc1 | 23% |
| CC1CCN(c2c(S(=O)(=O)c3ccc(Cl)cc3)cnc3ccc(F)cc23)CC1 | 80% |
| O=S(=O)(c1ccc(F)c(F)c1)c1cnc2cc(F)ccc2c1N1CCOCC1 | 56% |
| O=S(=O)(c1cc(Cl)cc(Cl)c1)c1cnc2cc(Cl)ccc2c1N1CCOCC1 | 85% |
| CC1CCN(c2c(S(=O)(=O)c3cccc(Cl)c3)cnc3ccc(F)cc23)CC1 | 92% |
| COc1cccc(S(=O)(=O)c2cnc3ccc(F)cc3c2N2CCOCC2)c1 | 41% |
| Cc1ccc(S(=O)(=O)c2cnc3c(F)cccc3c2N2CCC(C)CC2)cc1 | 93% |
| CC1CCN(c2c(S(=O)(=O)c3ccc(C#N)cc3)cnc3cc(F)ccc23)CC1 | 83% |
| CC1CCN(c2c(S(=O)(=O)c3cccc(F)c3)cnc3ccc(Cl)cc23)CC1 | 58% |
| Cc1ccc2ncc(S(=O)(=O)c3cccc(Cl)c3)c(N3CCC(C)CC3)c2c1 | 91% |
| O=S(=O)(c1ccc(F)c(F)c1)c1cnc2cc(Cl)ccc2c1N1CCOCC1 | 49% |
| CC1CCN(c2c(S(=O)(=O)c3ccc(C#N)cc3)cnc3ccc(F)cc23)CC1 | 75% |
| Cc1ccc2ncc(S(=O)(=O)c3ccc(C)c(Cl)c3)c(N3CCOCC3)c2c1 | 75% |
| O=S(=O)(c1cccc(F)c1)c1cnc2c(F)cccc2c1N1CCOCC1 | 23% |
| Cc1cc(C)cc(S(=O)(=O)c2cnc3ccc(Cl)cc3c2N2CCC(C)CC2)c1 | 49% |
| COc1ccc(S(=O)(=O)c2cnc3cc(Cl)ccc3c2N2CCOCC2)cc1Cl | 62% |
| N#Cc1ccc(S(=O)(=O)c2cnc3cc(F)ccc3c2N2CCOCC2)cc1 | 4% |
| Cc1cc(C)cc(S(=O)(=O)c2cnc3ccc(Cl)cc3c2N2CCOCC2)c1 | 14% |
| COc1ccc2ncc(S(=O)(=O)c3ccc(Cl)cc3)c(N3CCOCC3)c2c1 | 93% |
| CC1CCN(c2c(S(=O)(=O)c3cccc(Cl)c3)cnc3cc(Cl)ccc23)CC1 | 92% |
| O=S(=O)(c1cccc(Cl)c1)c1cnc2ccc(F)cc2c1N1CCOCC1 | 40% |

| SMILES | inhibition |
| --- | --- |
| Cc1ccc2ncc(S(=O)(=O)c3cccc(Cl)c3)c(N3CCOCC3)c2c1 | 44% |
| O=S(=O)(c1ccc(Cl)cc1)c1cnc2cc(F)ccc2c1N1CCOCC1 | 50% |
| O=S(=O)(c1ccc(F)cc1)c1cnc2ccc(F)cc2c1N1CCOCC1 | 2% |
| O=S(=O)(c1cccc(F)c1)c1cnc2cc(Cl)ccc2c1N1CCC(CO)CC1 | 71% |
| Cc1ccc(S(=O)(=O)c2cnc3cc(Cl)ccc3c2N2CCOCC2)cc1C | 87% |
| COc1ccc(S(=O)(=O)c2cnc3ccc(F)cc3c2N2CCOCC2)cc1OC | -5% |
| CC1CCN(c2c(S(=O)(=O)c3cccc(Cl)c3)cnc3ccc(Cl)cc23)CC1 | 92% |
| COc1ccc(S(=O)(=O)c2cnc3ccc(F)cc3c2N2CCC(C)CC2)cc1 | 85% |
| COc1ccc(S(=O)(=O)c2cnc3cc(F)ccc3c2N2CCOCC2)cc1OC | 5% |
| Cc1ccc(S(=O)(=O)c2cnc3cc(Cl)ccc3c2N2CCC(C)CC2)cc1Cl | 89% |
| Cc1ccc(S(=O)(=O)c2cnc3cc(F)ccc3c2N2CCOCC2)cc1 | 33% |
| O=S(=O)(c1ccc(Cl)c(Cl)c1)c1cnc2cc(F)ccc2c1N1CCOCC1 | 86% |
| COc1ccc(S(=O)(=O)c2cnc3cc(F)ccc3c2N2CCOCC2)cc1Cl | 53% |
| O=S(=O)(c1cc(F)cc(F)c1)c1cnc2c(F)cccc2c1N1CCOCC1 | 52% |
| CC1CCN(c2c(S(=O)(=O)c3ccc(F)c(F)c3)cnc3c(F)cccc23)CC1 | 93% |
| O=S(=O)(c1ccccc1)c1cnc2ccccc2c1N1CCN(c2ccccc2)CC1 | 13.5% |
| COc1ccc2ncc(S(=O)(=O)c3cc(C)cc(C)c3)c(N3CCOCC3)c2c1 | 11% |
| Cc1ccc(S(=O)(=O)c2cnc3ccc(C)cc3c2N2CCC(C)CC2)cc1 | 82% |
| CC1CCN(c2c(S(=O)(=O)c3ccc(C#N)cc3)cnc3c(F)cccc23)CC1 | 86% |
| Cc1cc(C)cc(S(=O)(=O)c2cnc3cc(F)ccc3c2N2CCC(C)CC2)c1 | 80% |
| O=S(=O)(c1ccc(F)cc1)c1cnc2c(F)cccc2c1N1CCOCC1 | 34% |

| SMILES | inhibition |
| --- | --- |
| NC(=O)C1CCN(c2c(S(=O)(=O)c3ccccc3)cnc3ccccc23)CC1 | 24.8% |
| COc1ccc(S(=O)(=O)c2cnc3cc(F)ccc3c2N2CCOCC2)cc1 | 23% |
| Cc1ccc(S(=O)(=O)c2cnc3cc(F)ccc3c2N2CCC(C)CC2)cc1Cl | 93% |
| CCOC(=O)C1CCN(c2c(S(=O)(=O)c3ccccc3)cnc3ccccc23)CC1 | 33% |
| COc1ccc(S(=O)(=O)c2cnc3ccc(Cl)cc3c2N2CCOCC2)cc1Cl | 33% |
| Cc1cc(C)cc(S(=O)(=O)c2cnc3ccc(F)cc3c2N2CCOCC2)c1 | 43% |
| O=S(=O)(c1cccc(F)c1)c1cnc2cc(F)ccc2c1N1CCSCC1 | 62.7% |
| CC1CCN(c2c(S(=O)(=O)c3cc(F)cc(F)c3)cnc3c(F)cccc23)CC1 | 9% |
| COc1cccc(S(=O)(=O)c2cnc3ccc(OC)cc3c2N2CCOCC2)c1 | 20% |
| N#Cc1cccc(S(=O)(=O)c2cnc3cc(Cl)ccc3c2N2CCOCC2)c1 | 73% |
| COc1ccc2ncc(S(=O)(=O)c3ccc(Cl)c(Cl)c3)c(N3CCOCC3)c2c1 | 29% |
| N#Cc1cccc(S(=O)(=O)c2cnc3ccc(F)cc3c2N2CCOCC2)c1 | 25% |
| CC1CCN(c2c(S(=O)(=O)c3ccc(Cl)cc3)cnc3cc(Cl)ccc23)CC1 | 91% |
| COc1ccc2ncc(S(=O)(=O)c3ccc(C)c(Cl)c3)c(N3CCC(C)CC3)c2c1 | 85% |
| O=S(=O)(c1cc(F)cc(F)c1)c1cnc2ccc(F)cc2c1N1CCOCC1 | 3% |
| NS(=O)(=O)N1CCN(c2c(S(=O)(=O)c3cc(F)cc(F)c3)cnc3cc(F)ccc23)CC1 | 6.4% |
| Cc1ccc2ncc(S(=O)(=O)c3cccc(C#N)c3)c(N3CCC(C)CC3)c2c1 | 52% |
| COc1ccc2ncc(S(=O)(=O)c3cc(F)cc(F)c3)c(N3CCC(C)CC3)c2c1 | 30% |
| O=S(=O)(c1cccc(F)c1)c1cnc2cc(Cl)ccc2c1N1CCOCC1 | 32% |
| Cc1ccc2ncc(S(=O)(=O)c3cc(Cl)cc(Cl)c3)c(N3CCOCC3)c2c1 | 70% |
| COc1ccc2ncc(S(=O)(=O)c3ccc(C)c(F)c3)c(N3CCC(C)CC3)c2c1 | 73% |

Next, values leading:

| inhibition | SMILES |
| --- | --- |
| 33% | Cc1ccc2ncc(S(=O)(=O)c3ccc(C)c(F)c3)c(N3CCOCC3)c2c1 |
| 4% | COc1ccc(S(=O)(=O)c2cnc3cc(Cl)ccc3c2N2CCOCC2)cc1OC |
| 5.6 to 96% | CC1CCN(c2c(S(=O)(=O)c3cccc(F)c3)cnc3cc(Cl)ccc23)CC1 |
| 68% | COc1ccc2ncc(S(=O)(=O)c3cccc(F)c3)c(N3CCC(C)CC3)c2c1 |
| 54% | COc1ccc(S(=O)(=O)c2cnc3ccc(F)cc3c2N2CCC(C)CC2)cc1OC |
| 12% | Cc1ccc(S(=O)(=O)c2cnc3cc(Cl)ccc3c2N2CCOCC2)cc1 |
| 62.7% | O=S(=O)(c1ccc(F)cc1)c1cnc2cc(F)ccc2c1N1CCSCC1 |
| 94% | CC1CCN(c2c(S(=O)(=O)c3cccc(C#N)c3)cnc3cc(Cl)ccc23)CC1 |
| 84% | Cc1ccc(S(=O)(=O)c2cnc3ccc(Cl)cc3c2N2CCOCC2)cc1 |
| 64% | COc1ccc2ncc(S(=O)(=O)c3ccccc3)c(N3CCC(C)CC3)c2c1 |
| 90% | COc1ccc2ncc(S(=O)(=O)c3cccc(C#N)c3)c(N3CCC(C)CC3)c2c1 |
| 78% | O=S(=O)(c1ccc(Cl)cc1)c1cnc2ccc(F)cc2c1N1CCOCC1 |
| 89% | CC1CCN(c2c(S(=O)(=O)c3ccc(F)cc3)cnc3ccc(Cl)cc23)CC1 |
| 85% | Cc1ccc(S(=O)(=O)c2cnc3cc(Cl)ccc3c2N2CCC(C)CC2)cc1F |
| 93% | CC1CCN(c2c(S(=O)(=O)c3cc(F)cc(F)c3)cnc3ccc(Cl)cc23)CC1 |
| 47% | Cc1cc(C)cc(S(=O)(=O)c2cnc3ccc(C)cc3c2N2CCOCC2)c1 |
| 93% | CC1CCN(c2c(S(=O)(=O)c3ccccc3)cnc3cc(Cl)ccc23)CC1 |
| 65% | COc1ccc2ncc(S(=O)(=O)c3ccccc3)c(N3CCOCC3)c2c1 |

| inhibition | SMILES |
| --- | --- |
| 84% | Cc1ccc(S(=O)(=O)c2cnc3ccc(Cl)cc3c2N2CCC(C)CC2)cc1C |
| 23% | COc1ccc2ncc(S(=O)(=O)c3cc(Cl)cc(Cl)c3)c(N3CCOCC3)c2c1 |
| 58% | COc1ccc(S(=O)(=O)c2cnc3ccc(C)cc3c2N2CCOCC2)cc1Cl |
| -3% | COc1ccc2ncc(S(=O)(=O)c3cccc(Cl)c3)c(N3CCC(C)CC3)c2c1 |
| 62% | COc1ccc(S(=O)(=O)c2cnc3ccc(C)cc3c2N2CCC(C)CC2)cc1 |
| 68% | O=S(=O)(c1ccc(Cl)c(Cl)c1)c1cnc2ccc(F)cc2c1N1CCOCC1 |
| 91% | CC1CCN(c2c(S(=O)(=O)c3ccc(F)cc3)cnc3cc(Cl)ccc23)CC1 |
| 6% | N#Cc1ccc(S(=O)(=O)c2cnc3c(F)cccc3c2N2CCOCC2)cc1 |
| 1% | COc1ccc2ncc(S(=O)(=O)c3ccc(OC)c(OC)c3)c(N3CCOCC3)c2c1 |
| 14% | O=S(=O)(c1cc(Cl)cc(Cl)c1)c1cnc2ccc(Cl)cc2c1N1CCOCC1 |
| -3% | COc1ccc2ncc(S(=O)(=O)c3ccc(OC)c(OC)c3)c(N3CCC(C)CC3)c2c1 |
| 28% | Cc1ccc(S(=O)(=O)c2cnc3ccc(F)cc3c2N2CCOCC2)cc1F |
| 89% | Cc1ccc(S(=O)(=O)c2cnc3cc(F)ccc3c2N2CCC(C)CC2)cc1F |
| 68% | Cc1ccc(S(=O)(=O)c2cnc3ccc(Cl)cc3c2N2CCC(C)CC2)cc1F |
| 91% | COc1ccc2ncc(S(=O)(=O)c3ccc(Cl)cc3)c(N3CCC(C)CC3)c2c1 |
| 0% | COc1cccc(S(=O)(=O)c2cnc3ccc(OC)cc3c2N2CCC(C)CC2)c1 |
| 84% | Cc1ccc(S(=O)(=O)c2cnc3cc(F)ccc3c2N2CCOCC2)cc1Cl |
